Published values from different studies.

Compound	assay	test system	conditions	measurement	result
CC1=C(C(=O)OC(C)(C)C)C(=O)/C(=C\c2cc(C)n(-c3ccccc3C(F)(F)F)c2C)N1	metabolic stability	mouse, liver microsomes	1 µM	half-life	20 min
Oc1c(Br)cc(Cl)c2cccnc12	–	Sprague-Dawley rat, plasma	intravenous, 2 mg/kg	C0	2400 ng/mL
COc1ccc2c(=O)n(C)c(-c3ccccc3)nc2c1	–	male Sprague-Dawley rat, brain	oral, 30 mg/kg, 2 h, single dose	concentration	20 ng/g
CCc1cc(C(=O)NC)c2nccc(N3CCc4c(cc(Cn5ccnc5)cc4-c4cn(C)nc4C(F)(F)F)C3=O)c2c1	–	male Sprague-Dawley rat, plasma	intravenous, 3 mg/kg	C0	2600 ng/mL
Cc1ccc(-c2cc(C(F)(F)F)nn2-c2ccc(S(N)(=O)=O)cc2)cc1	–	male Sprague-Dawley rat, plasma	oral, 20 mg/kg, 4 h	concentration	1500 nM
CCc1cc(-c2noc(-c3cc(OC)nc(C4CCCC4)c3)n2)cc(C)c1OC[C@@H](O)CO	–	Wistar rat, plasma	oral, 0.1 mg/kg, 3 h, single dose	concentration	6.2 ng/mL
Cc1noc(C)c1Cn1cc(N2C(=O)N(Cc3cccc(O)c3)C(C)(C)C2=O)cn1	–	male Sprague-Dawley rat, plasma	oral, 100 mg/kg, 4 h, single dose	concentration	2.9 ng/mL
COc1cccc(-c2n[nH]c(SCc3ccccn3)n2)c1OC	–	male Sprague-Dawley rat, plasma	oral, 10 mg/kg, 2 h, single dose	concentration	1160 ng/mL
CCOC(=O)C1=C(C)N/C(=C/c2cc(C)n(-c3ccc(CN(C)C)cc3)c2C)C1=O	metabolic stability	mouse, liver microsomes	1 µM	half-life	56 min
COC(=O)[C@H](N)CSSC[C@@H](N)C(=O)OC	chemical stability	dog, plasma	–	half-life	15.1 min
CCOC(=O)C1=C(C)N/C(=C/c2cc(C)n(-c3cccc(C(F)(F)F)c3)c2C)C1=O	metabolic stability	mouse, liver microsomes	1 µM	half-life	18 min
CCOC(=O)[C@@]12C[C@@H]1[C@@H](n1ccc3c(NC)nc(C#Cc4ccc(Cl)s4)nc31)[C@H](O)[C@@H]2O	–	male Sprague-Dawley rat, plasma	intravenous, 0.5 mg/kg, 4 h	concentration	1.88 ng/mL
COc1cc2c3c(n(CCCN4CCOCC4)c(=O)c2cc1OC)-c1cc2c(cc1C3=O)OCO2	–	male Fischer 344 rat, plasma	intravenous, 12 mg/m², single dose	half-life	126 min
Cc1noc(C)c1Cn1cc(N2C(=O)CN(Cc3cccc(O)c3)C2=O)cn1	–	male Sprague-Dawley rat, plasma	oral, 10 mg/kg, 4 h	concentration	2.72 ng/mL
CCOC(=O)C1=C(C)N/C(=C/c2cc(C)n(-c3ccc(OC)cc3)c2C)C1=O	metabolic stability	mouse, liver microsomes	1 µM	half-life	32 min
